Reference: ChEMBL document CHEMBL4342521 (J Med Chem, 2020)
Activity calls are given as the source filed them. The rule behind the calls is not given here.

Tests used:
HOP-62 = assay: Antiproliferative activity against human HOP62 cells assessed as reduction in cell viability after 48 hrs by CellTiter-Blue assay; assay type: functional; conditions: HOP-62, 48 h, read-out: LC50 (the source's name)
Procedure, shortened: (§1)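 Cells grown in RPMI1640 with 10% FBS at 37 °C, 5% CO₂. 5,000–10,000 cells/well were pre-incubated overnight, and a time-zero CellTiter-Blue read was taken. Six 10-fold dilutions (top final 10 μM) were applied for 48 h, followed by 0.125 mg/mL CellTiter-Blue for 2–4 h. Resorufin fluorescence was read at ex 560/em 590 nm. […] Triplicates.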

SR = assay: Induction of apoptosis in human SR cells harboring wild type p53 assessed as pro-caspase 3 cleavage at 50 to 200 nM after 24 hrs by Western blot anlaysis; assay type: functional, cell-based
Procedure, shortened: (§2)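 Cells (1,500,000 per well) grown 12 h, then drug-treated as specified. Lysed in RIPA buffer, sonicated, centrifuged, protein normalized by BCA. Run on 4–12% Bis-Tris gels in MES, transferred, probed overnight at 4 °C with primary antibodies at 1/1000. Actin served as reference for LC3-II quantitation.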

MV4-11 = assay: Inhibition of p53 degradation in human MV4-11 cells harboring wild type p53/FLT3-ITD mutant assessed as cleavage of pro caspase-3 at 100 nM after 24 hrs in presence of MDM2 inhibitor RG7388 by Western blot analysis; assay type: functional, cell-based; procedure, shortened: as §2
UACC-62 = assay: Antiproliferative activity against human UACC62 cells assessed as reduction in cell viability after 48 hrs by CellTiter-Blue assay; assay type: functional; conditions: UACC-62, 48 h, read-out: LC50 (the source's name)
Procedure, shortened: (§3)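 NCI-60 panel lines grown in RPMI1640 with 10% FBS at 37 °C, 5% CO₂. Seeded at 5,000–10,000 cells/well and pre-incubated overnight. Exposed for 48 h to six 10-fold dilutions (top final 10 μM), with a time-zero plate read at dosing. CellTiter-Blue (0.125 mg/mL) for 2–4 h, fluorescence 560/590 nm, triplicate curves.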

COLO 205 = assay: Antiproliferative activity against human COLO205 cells assessed as reduction in cell viability after 48 hrs by CellTiter-Blue assay; assay type: functional; conditions: COLO 205, 48 h, read-out: LC50 (the source's name); procedure, shortened: as §1
[1] = target: T1, Protein deacetylase HDAC6 (Homo sapiens, UniProt Q9UBN7); assay: Inhibition of recombinant HDAC6 (unknown origin) using Boc-Lys(acetyl)-AMC as substrate preincubated for 1 hr followed by substrate addition and measured after 2 hrs by fluorescence based micro plate reader analysis
T1 sequence (Q9UBN7 whole entry): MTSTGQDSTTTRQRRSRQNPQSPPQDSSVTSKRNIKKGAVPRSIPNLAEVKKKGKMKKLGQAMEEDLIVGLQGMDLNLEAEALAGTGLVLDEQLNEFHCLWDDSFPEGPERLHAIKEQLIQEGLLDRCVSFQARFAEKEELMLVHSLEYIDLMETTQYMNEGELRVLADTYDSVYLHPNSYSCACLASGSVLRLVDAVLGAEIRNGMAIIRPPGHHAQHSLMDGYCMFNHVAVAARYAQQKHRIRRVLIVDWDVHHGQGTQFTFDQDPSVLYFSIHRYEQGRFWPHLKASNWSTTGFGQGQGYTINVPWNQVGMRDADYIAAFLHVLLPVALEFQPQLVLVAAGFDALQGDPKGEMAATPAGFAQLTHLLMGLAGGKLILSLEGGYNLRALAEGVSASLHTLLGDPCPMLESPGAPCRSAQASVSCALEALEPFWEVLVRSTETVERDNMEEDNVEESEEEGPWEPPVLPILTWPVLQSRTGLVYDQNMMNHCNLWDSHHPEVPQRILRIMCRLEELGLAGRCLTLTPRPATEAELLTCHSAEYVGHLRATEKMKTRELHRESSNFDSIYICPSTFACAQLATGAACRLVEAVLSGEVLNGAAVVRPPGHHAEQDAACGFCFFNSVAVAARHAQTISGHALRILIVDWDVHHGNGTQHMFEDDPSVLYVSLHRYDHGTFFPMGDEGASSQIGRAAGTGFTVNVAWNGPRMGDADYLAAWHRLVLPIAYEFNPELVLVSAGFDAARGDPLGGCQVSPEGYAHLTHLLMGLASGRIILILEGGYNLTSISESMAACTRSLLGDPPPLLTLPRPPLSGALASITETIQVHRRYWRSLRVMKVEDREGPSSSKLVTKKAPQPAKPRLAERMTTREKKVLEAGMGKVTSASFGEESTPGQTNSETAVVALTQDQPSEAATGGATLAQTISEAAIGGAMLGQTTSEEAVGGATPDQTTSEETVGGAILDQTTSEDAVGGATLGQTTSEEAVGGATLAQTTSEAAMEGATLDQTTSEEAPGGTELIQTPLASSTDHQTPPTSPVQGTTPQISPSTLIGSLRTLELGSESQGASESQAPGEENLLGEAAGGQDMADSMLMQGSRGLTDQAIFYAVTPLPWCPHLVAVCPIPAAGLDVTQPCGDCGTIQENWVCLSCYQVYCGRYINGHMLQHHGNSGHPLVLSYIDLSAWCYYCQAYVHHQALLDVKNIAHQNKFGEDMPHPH

SF-539 = assay: Antiproliferative activity against human SF539 cells assessed as reduction in cell viability after 48 hrs by CellTiter-Blue assay; assay type: functional; conditions: SF-539, 48 h, read-out: LC50 (the source's name); procedure, shortened: as §1
Trypsin (Homo sapiens) = Trypsin (Homo sapiens) (UniProt P07477+P07478+P35030); assay: Inhibition of trypsin (unknown origin); assay type: protein assay
LOX IMVI = assay: Antiproliferative activity against human LOXIMVI cells assessed as reduction in cell viability after 48 hrs by CellTiter-Blue assay; assay type: functional; conditions: read-out: LC50 (the source's name); procedure, shortened: as §1
TK-10 = assay: Antiproliferative activity against human TK10 cells assessed as reduction in cell viability after 48 hrs by CellTiter-Blue assay; assay type: functional; conditions: TK-10, 48 h, read-out: LC50 (the source's name); procedure, shortened: as §3
HL-60(TB) = assay: Antiproliferative activity against human HL-60(TB) cells assessed as reduction in cell viability after 48 hrs by CellTiter-Blue assay; assay type: functional; conditions: HL-60, 48 h, read-out: LC50 (the source's name); procedure, shortened: as §1
MDA-MB-231 = assay: Antiproliferative activity against human MDA-MB-231 cells assessed as reduction in cell viability after 48 hrs by CellTiter-Blue assay; assay type: functional; conditions: MDA-MB-231, 48 h, read-out: LC50 (the source's name); procedure, shortened: as §1
Histone deacetylase 8 = Histone deacetylase 8 (Homo sapiens, UniProt Q9BY41); assay: Inhibition of recombinant full length human C-terminal His-tagged HDAC8 expressed in baculovirus infected Sf9 cells using Boc-Lys (trifluoroacetyl)-AMC as substrate preincubated for 1 hr followed by substrate addition and measured after 2 hrs by fluorescence based micro plate reader analysis
Chain of Histone deacetylase 8 (Q9BY41 whole entry): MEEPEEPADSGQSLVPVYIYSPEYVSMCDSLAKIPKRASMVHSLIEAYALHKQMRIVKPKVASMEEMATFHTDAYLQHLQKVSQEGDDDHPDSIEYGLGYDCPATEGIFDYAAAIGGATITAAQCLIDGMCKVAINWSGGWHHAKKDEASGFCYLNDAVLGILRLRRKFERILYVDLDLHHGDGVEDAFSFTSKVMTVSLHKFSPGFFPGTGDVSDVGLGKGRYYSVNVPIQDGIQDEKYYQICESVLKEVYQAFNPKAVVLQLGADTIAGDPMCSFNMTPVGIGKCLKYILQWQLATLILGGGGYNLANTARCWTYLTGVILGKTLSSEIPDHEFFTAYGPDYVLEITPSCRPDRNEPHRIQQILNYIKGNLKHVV
Procedure, shortened: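 Recombinant HDAC8 preincubated with test agent at 30 °C for 1 h. Boc-Lys(trifluoroacetyl)-AMC added (final 50 μM), 2 h at 30 °C. Stopped with trypsin/TSA developer for 30 min; fluorescence read at 360/460 nm. Inhibition relative to control wells; IC50 by variable-slope fit.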

`CCCNNC(=O)/C=C/c1ccc(CNCCc2c(C)[nH]c3ccccc23)cc1.O=C(O)C(F)(F)F` was tested, and the CC50 (HOP-62) was > 10 µM, the Activity (SR) was “inactive” and the inhibition (MV4-11) was “Active”. The CC50 (UACC-62) was 0.589 µM, the CC50 (COLO 205) was 0.66 µM and the IC50 [1] was > 50 µM. For the same molecule, the CC50 (SF-539) was > 10 µM, the inhibition (Trypsin (Homo sapiens)) was “inactive” and the CC50 (LOX IMVI) was 0.537 µM. The CC50 (TK-10) was > 10 µM, the CC50 (HL-60(TB)) was > 10 µM and the CC50 (MDA-MB-231) was > 10 µM. It also gave an IC50 (Histone deacetylase 8) of 1.76 µM.
